SMILES strings stand for the structures. The whole screen tested about 340,000 compounds, of which about 3,000 (0.88%) were called active. The sample holds actives, similar compounds and a random draw of the others, so the mix is not that of the screen.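 The calls were made as follows: active = inhibition above about 50% at 20 µM (limit read from the data); inactive = the rest.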 Non-standard residues stand in square brackets, D forms with d. Residues, ends and D or L forms follow the SMILES beside them. ξ: configuration not given here. ξM = CSCCC(N)C(=O)O

Carboxy-terminal domain RNA polymerase II polypeptide A small phosphatase 1 (Homo sapiens), sequence (Q9GZU7 76-261 limits assumed): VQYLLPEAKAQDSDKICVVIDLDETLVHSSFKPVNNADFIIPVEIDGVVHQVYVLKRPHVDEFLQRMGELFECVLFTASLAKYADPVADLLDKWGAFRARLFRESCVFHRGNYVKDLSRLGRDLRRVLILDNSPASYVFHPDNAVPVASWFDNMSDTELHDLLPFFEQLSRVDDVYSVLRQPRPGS

This assay has as its target Carboxy-terminal domain RNA polymerase II polypeptide A small phosphatase 1 (Homo sapiens) (UniProt Q9GZU7). Put plainly: inhibition of human SCP1 dephosphorylation activity – biochemical, colorimetric, uHTS, primary screen (AID 493091).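 Also: plate controls were DMSO wells with enzyme for no effect and wells lacking enzyme for full effect.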 As to conditions: Recombinant Scp1, phosphopeptide, malachite green phosphate absorbance; at 20 µM; hits give high values. An outline of the steps:
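Assay system: SCP-1 catalytic fragment, aa 76-261 | Buffer or medium: Tris acetate buffer pH 5.5 with MgCl2 and Tween-20 | Compound: One concentration, 20 µM, with 1.0% DMSO | Also added: Phospho 17-mer peptide substrate | Signal: Absorbance at 630 nm | Incubation: 45 min enzyme reaction at room temperature | Measure: % inhibition of SCP-1 phosphate liberation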
For orientation: inhibition means the change of the read-out against control, counted positive when it falls. Turning to `CCOC(=O)c1cnn(Cc2ccccc2Cl)c1N`, the inhibition was -4.87% (inactive).

Consider `O=c1c(Cl)c(NCc2ccc(F)cc2Cl)cnn1C12CC3CC(CC(C3)C1)C2`, for which the inhibition was 17.9% (inactive).

Consider `O=C(COC(=O)CNC(=O)C1CCCCC1)Nc1cccc(F)c1`, for which the inhibition is -6.06% (inactive).

On to `CCCCCN1CC(O)=C(c2nc(-c3ccc(Cl)cc3)cs2)C1=N`, for which the inhibition was 94.9% (active).

With `O=c1c2cc(-c3ccccc3)sc2nc2n1N=C(c1cccs1)CS2`, the inhibition is 79.1% (active).

For `CCOC(=O)C1=C(C)c2ccccc2OC1C(=O)OCC` (stereo not given), the inhibition is -1.33% (inactive).

As for `CCNc1ccc(C(=O)OCC(=O)N2c3ccccc3NC(=O)C2(C)C)cc1[N+](=O)[O-]`, the inhibition was -9.83% (inactive).

For `COc1ccc(C(=O)NCc2nnc(SCC(=O)NC3=NCCS3)n2C)cc1`, the inhibition is -3.07% (inactive).

As for `Cc1cc2occ(CC(=O)NNC(=O)c3ccccc3F)c2cc1C`, the inhibition is -10.5% (inactive).

With `Clc1ccc(CSc2nnc3c(n2)[nH]c2ccccc23)cc1`, the inhibition was -4.5% (inactive).

For the compound `Nn1c(SCC(=O)Nc2nccs2)nnc1-c1ccco1`, the inhibition is 1.62% (inactive).

For the compound `CC(C)c1ccc(NC(=S)NNc2ccc(Cl)c(C(=O)O)c2)cc1`, the inhibition was 54.9% (active).

With `CCOC(=O)CCc1c(C)c2ccc(OCc3nn[nH]n3)c(C)c2oc1=O`, the inhibition was 2.8% (inactive).

`CSc1ccccc1NC(=O)C(C)N1C(=O)c2ccccc2S1(=O)=O` (stereo not given): the inhibition is 39.4% (inactive).

As for `CN(c1ccccc1)S(=O)(=O)c1cccc(C(=O)NNC(=O)c2ccncc2)c1`, the inhibition was -6.19% (inactive).

For the compound `Cc1ccc(C(=O)O)cc1-c1ccc(/C=C2\SC(=O)N(CC(=O)Nc3ccc4c(c3)OCO4)C2=O)o1`, the inhibition was 94.1% (active).

For the compound `COc1ccc(CNS(=O)(=O)c2cc(-c3cc(C)no3)ccc2C(C)C)cc1`, the inhibition was -11% (inactive).

On to `O=C(O)c1ccccc1/C=N/Nc1ccc(S(=O)(=O)Nc2ccc(Cl)cc2)cc1[N+](=O)[O-]`, for which the inhibition is -7.5% (inactive).

Consider `COCCN(C(=S)Nc1cccc(Cl)c1C)C(C)c1ccco1` (stereo not given), for which the inhibition is -5.75% (inactive).

With `Cc1ccc(CCCOC(=O)C[N+]2(C)CCCC2)cc1`, the inhibition was 101% (active).

In the case of `O=C(COC(=O)CSc1ccccc1)Nc1ccc(F)cc1F`, the inhibition is -2.71% (inactive).

As for `O=C(COC(=O)c1ccccc1O)NCc1ccco1`, the inhibition was 67.2% (active).

For the compound `Cc1ccc(NC(=S)N2CCN(c3ncccn3)CC2)cc1C`, the inhibition was 4.95% (inactive).

As to `Cc1onc(-c2c(F)cccc2Cl)c1C(=O)Nc1cccc(S(=O)(=O)N2CCCCC2)c1`, the inhibition is -7.5% (inactive).

Turning to `CC(=O)c1cccc(NC(=O)c2cc(C)nn2-c2ccccc2)c1`, the inhibition is -21.8% (inactive).

On to `O=C(COC(=O)c1cccnc1Cl)NC12CC3CC(CC(C3)C1)C2`, for which the inhibition is -2.71% (inactive).

For the compound `COc1ccc(CNC(=O)COc2cccnc2[N+](=O)[O-])cc1`, the inhibition was -6.82% (inactive).

For the compound `O=C(NNS(=O)(=O)c1ccc([N+](=O)[O-])cc1)C1CCCCC1`, the inhibition is -6.14% (inactive).

As for `O/N=C1\CC2(Cc3nonc31)OCCO2`, the inhibition was -5.88% (inactive).

Turning to `CC(C)CCOc1ccc(C(=O)C[N+]2(C)CCOCC2)cc1`, the inhibition was 51% (active).

`CC(=O)Nc1ccccc1Sc1ccc2c3c(cccc13)C(=O)N(c1ccc(C)cc1)C2=O`: the inhibition was 53.1% (active).

On to `CCn1cc(C(=O)NCC(=O)NC(C)(C)CO)c(=O)c2cc3c(cc21)OCO3`, for which the inhibition is -9.05% (inactive).

As for `COc1cccc(NC(C)=[N+](C)CCNS(=O)(=O)c2ccc(Cl)cc2)c1`, the inhibition was 105% (active).

For the compound `CC(=O)NNC(=O)c1csc(Cc2c(Cl)sc3ccc(Cl)cc23)n1`, the inhibition was -4.25% (inactive).

Consider `COc1ccc(S(=O)(=O)N2CCC(C(=O)N3CCCC3)CC2)cc1C`, for which the inhibition is -3.35% (inactive).

In the case of `O=C(Cc1ccccc1Cl)N1CCN(c2ccccn2)CC1`, the inhibition is -2.92% (inactive).

In the case of `Cc1nnc(CN(C)Cc2cn[nH]c2-c2ccc(-c3ccccc3)cc2)o1`, the inhibition was -5.39% (inactive).

With `CC(=O)c1ccc(N2CCN(C(=O)c3ccc(Cl)c(S(=O)(=O)NC4CC4)c3)CC2)c(F)c1`, the inhibition is -5.7% (inactive).

Turning to `Cc1c(-c2nn(C)c(=O)c3ccccc23)oc2ccc(F)cc2c1=O`, the inhibition is 3.62% (inactive).

For the compound `CN(C(=O)COC(=O)Cc1ccccc1[N+](=O)[O-])C1CCS(=O)(=O)C1` (stereo not given), the inhibition is 1.98% (inactive).

On to `CC(=O)N1Cc2ccccc2CC1C(=O)O` (stereo not given), for which the inhibition was 12.9% (inactive).

Take `CC(C)(C)OC(=O)NCCCCCNC(=O)c1[nH]cnc1C(=O)Nc1nccs1`: the inhibition was -11.3% (inactive).

For the compound `C[C@H](CO)N1C[C@H](C)[C@@H](CN(C)C(=O)Nc2ccc3c(c2)OCO3)Oc2c(cccc2N(C)C)C1=O`, the inhibition is 38.7% (inactive).

In the case of `Cc1cc(S(=O)(=O)N2CCOCC2)ccc1OCC(=O)N1CCOCC1`, the inhibition is 2.62% (inactive).

`COc1ccc(S(=O)(=O)c2c[nH]c(=S)[nH]c2=O)cc1Cl`: the inhibition was 52.5% (active).

As for `COc1ccccc1CCC(=O)OCC(=O)N1CCN(S(=O)(=O)c2ccc(C)cc2C)CC1`, the inhibition is -11.1% (inactive).

Turning to `O=C(COC(=O)c1ccccc1)Nc1cccc(S(=O)(=O)N2CCOCC2)c1`, the inhibition is -6.52% (inactive).

For the compound `Cc1ccc(NC(=O)C(=O)NCc2ccco2)c(C)c1`, the inhibition is -2.49% (inactive).

Turning to `Cc1ccc(S(=O)(=O)Nc2nc(N)n(-c3ccccc3)n2)cc1`, the inhibition is -3.38% (inactive).

Consider `O=C(N/C(=C\c1ccc(F)cc1)C(=O)N1CCCCCC1)c1ccccc1`, for which the inhibition was -0.73% (inactive).

For `COC(=O)CNC(=O)C(CCSC)NC(C)=O` (stereo not given) (Ac-[ξM]-Gly-OMe), the inhibition was 50.3% (active).

For the compound `O=C(COC(=O)[C@H](Cc1ccccc1)NC(=O)c1cccs1)Nc1cc(F)ccc1F`, the inhibition was -10.5% (inactive).

For `O=C(NC(=S)Nc1ccc(Cl)c(C(=O)O)c1)c1cncc(Br)c1`, the inhibition was 5.31% (inactive).

Regarding `Cc1nc2ccc(C(=O)N(C)CC3CCCN(CCc4ccc(Cl)cc4)C3)cc2[nH]1` (stereo not given), the inhibition was -5.73% (inactive).

As to `Cc1cc(C)cc(C(=O)NC2C(=O)N3C(C(=O)O)=C(CSc4nnc(C)s4)CSC23)c1` (stereo not given), the inhibition is 4.73% (inactive).

With `O=C(CNC(=O)c1n[nH]c2ccccc12)Nc1cc(Cl)ccc1Cl`, the inhibition is 5.8% (inactive).

With `Cc1ccc(S(=O)(=O)Nc2ccc3c(c2)C(=O)N([C@H](C)CO)C[C@@H](C)[C@@H](CN(C)C(=O)Nc2cccc4ccccc24)O3)cc1`, the inhibition is 59.1% (active).

As to `CCNC(=S)NNC(=O)c1ccc2ncccc2c1`, the inhibition was -9.05% (inactive).

In the case of `O=C(CSc1ccc(/C=N/NC(=O)c2cccc(F)c2)o1)Nc1ccccc1`, the inhibition was -3.74% (inactive).

For the compound `CCOC(=O)c1oc2c(CN3CCN(CCO)CC3)c(O)c(CC)cc2c(=O)c1-c1nc2ccccc2s1`, the inhibition is -2.5% (inactive).
